Tests used:
[1] = target: T1, 5-hydroxytryptamine receptor 2C (Homo sapiens) (UniProt P28335); assay: Displacement of [3H]-mesulergine from human recombinant 5HT-2C receptor expressed in CHOK1 cell membranes at 10 uM after 30 mins relative to control; conditions: CHO-K1
T1 sequence (whole entry): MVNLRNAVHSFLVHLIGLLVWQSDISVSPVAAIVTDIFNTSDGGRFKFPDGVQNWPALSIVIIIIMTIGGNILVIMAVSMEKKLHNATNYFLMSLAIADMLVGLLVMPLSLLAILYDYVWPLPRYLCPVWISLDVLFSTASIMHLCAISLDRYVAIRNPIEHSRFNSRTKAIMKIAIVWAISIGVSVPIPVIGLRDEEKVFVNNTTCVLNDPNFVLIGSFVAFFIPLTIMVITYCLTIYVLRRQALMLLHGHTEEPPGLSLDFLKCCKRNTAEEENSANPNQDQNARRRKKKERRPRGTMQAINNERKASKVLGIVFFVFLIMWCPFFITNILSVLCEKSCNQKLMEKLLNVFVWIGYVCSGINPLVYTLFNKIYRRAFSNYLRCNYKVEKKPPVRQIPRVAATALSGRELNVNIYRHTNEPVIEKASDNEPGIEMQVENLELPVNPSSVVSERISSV
Summary of the method: (§1)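 Frozen CHO-K1 membranes expressing recombinant human 5-HT2C incubated with 1 nM [3H]mesulergine in 50 mM Tris-HCl pH 7.4 containing 0.1% ascorbic acid and pargyline. Mianserin defined nonspecific binding.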

[2] = target: T2, 5-hydroxytryptamine receptor 2A (Homo sapiens, UniProt P28223); assay: Displacement of [3H]-ketanserin from human recombinant 5HT-2A receptor expressed in CHOK1 cell membranes after 60 mins; set-up: species or system CHO-K1
T2 sequence (P28223 whole entry): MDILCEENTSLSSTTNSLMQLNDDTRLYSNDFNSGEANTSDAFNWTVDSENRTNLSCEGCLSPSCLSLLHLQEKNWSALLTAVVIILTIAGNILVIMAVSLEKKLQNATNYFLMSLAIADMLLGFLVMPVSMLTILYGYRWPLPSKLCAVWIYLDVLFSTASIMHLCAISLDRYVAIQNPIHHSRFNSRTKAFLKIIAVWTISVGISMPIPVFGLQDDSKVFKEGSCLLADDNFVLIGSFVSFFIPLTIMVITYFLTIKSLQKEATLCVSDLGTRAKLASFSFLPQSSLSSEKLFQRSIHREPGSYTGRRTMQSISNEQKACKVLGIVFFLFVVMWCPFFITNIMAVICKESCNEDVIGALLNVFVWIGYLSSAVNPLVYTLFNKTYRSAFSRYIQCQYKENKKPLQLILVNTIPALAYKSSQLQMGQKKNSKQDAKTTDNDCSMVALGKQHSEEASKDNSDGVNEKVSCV
Summary of the method: (§2)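 Buffer was 50 mM Tris-HCl pH 7.4 with 5 mM CaCl2 and 0.1% ascorbic acid. Test compound added at a range of concentrations.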

[3] = target: T2, 5-hydroxytryptamine receptor 2A; assay: Displacement of [3H]-ketanserin from human recombinant 5HT-2A receptor expressed in CHOK1 cell membranes at 10 uM after 60 mins relative to control; conditions: CHO-K1; summary of the method: as §2
[4] = target: T3, 5-hydroxytryptamine receptor 2C (Homo sapiens, UniProt P28335); assay: Displacement of [3H]-mesulergine from human recombinant 5HT-2C receptor expressed in CHOK1 cell membranes after 30 mins; set-up: species or system CHO-K1; summary of the method: as §1
T3 sequence (P28335 whole entry): T1 sequence (whole entry)

[5] = target: T3, 5-hydroxytryptamine receptor 2C; assay: Agonist activity at serotonin-activated human recombinant 5HT-2C receptor expressed in HEK293 cells assessed as increase in intracellular calcium level after 5 mins measured for 1 min by fluorescence assay; type: functional, cell-based
[6] = test system: Mus musculus; assay: Antiobesity activity in C57BL/6 mouse assessed as inhibition of body weight gain at 50 mg/kg, ip measured after 2 to 12 hrs relative to vehicle-treated control; type: functional; conditions: C57BL/6, ip, route intraperitoneal
[7] = test system: Mus musculus; assay: Antiobesity activity in C57BL/6 mouse assessed as inhibition of food intake at 50 mg/kg, ip measured after 2 to 12 hrs relative to vehicle-treated control; type: functional; conditions: C57BL/6, ip, route intraperitoneal
Summary of the method: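 Male mice were acclimated 1 week at 23 ± 3 °C and 50 ± 20% humidity, then fasted 24 h. They were dosed once intraperitoneally with vehicle or compound: 50 mg/kg in C57BL/6, or 12.5, 25 or 50 mg/kg in B6.V-Lep^ob/J. Food intake was measured at 2, 6 and 12 h versus vehicle control.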

Row | Compound | inhibition [1] [%] | IC50 [2] [nM] | inhibition [3] [%] | IC50 [4] [nM] | EC50 [5] [nM] | inhibition in vivo at 50 mg/kg [6] [%] | inhibition in vivo at 50 mg/kg [7] [%]
1 | COCCCNc1nc(Nc2ccc(F)cc2)c2cn[nH]c2n1 | 28 | 5280 | 67 | > 10000 |  |  | 
2 | CN1CCN(c2nc3c(c(N(C)C)n2)CCNCC3)CC1 |  | > 10000 |  | > 10000 | 1200 | 12.2 | 12.5
3 | CCCNc1nc(Nc2ccccc2)c2cn[nH]c2n1 | 29 | > 10000 | 30 | > 10000 |  |  | 
4 | Fc1ccc(Nc2nc(NC3CCCC3)nc3[nH]ncc23)cc1 | 35 | 4500 | 72 | > 10000 |  |  | 
5 | CN1CCN(c2ncc3c(n2)CCNCC3)CC1 |  | > 10000 |  | > 10000 |  |  | 
6 | COc1nc(N2CCN(C)CC2)nc2c1CCNCC2 |  | > 10000 |  | > 10000 |  |  | 
7 | Fc1ccc(Nc2nc(N3CCN(c4ccccc4)CC3)nc3[nH]ncc23)cc1 | 88 | 27.2 | 100 | 416 |  |  | 
8 | COc1ccccc1N1CCN(c2nc(Nc3ccc(F)cc3)c3cn[nH]c3n2)CC1 | 78 | 1380 | 93 | 1730 |  |  | 
9 | CN(C)c1nc(Nc2ccc(F)cc2)c2cn[nH]c2n1 | 66 | 4880 | 79 | 4030 |  |  | 
10 | CN1CCN(c2nc3c(c(N4CCOCC4)n2)CCNCC3)CC1 |  | > 10000 |  | > 10000 | 9600 |  | 
11 | CN1CCN(c2nc(Nc3ccc(F)cc3)c3cn[nH]c3n2)CC1 | 100 | 24.2 | 100 | 85.8 |  |  | 
12 | COc1ccc(Nc2nc(Cc3ccccc3)nc3c2CCNCC3)cc1 |  | 57.4 |  | 269 |  |  | 
13 | Fc1ccc(Nc2nc(NCc3ccccc3)nc3[nH]ncc23)cc1 | 82 | 1270 | 85 | 2590 |  |  | 
14 | Fc1ccc(Nc2nc(N3CCN(Cc4ccccc4)CC3)nc3[nH]ncc23)cc1 | 96 | 52.2 | 100 | 836 |  |  | 
15 | OCCCNc1nc(Nc2ccc(F)cc2)c2cn[nH]c2n1 | 5 | > 10000 | 26 | > 10000 |  |  | 
16 | Fc1ccc(Nc2nc(N3CCN(c4ccc(F)cc4)CC3)nc3[nH]ncc23)cc1 | 96 | 17.9 | 94 | 148 |  |  | 
17 | CCNc1nc(N2CCN(C)CC2)nc2c1CCNCC2 |  | > 10000 |  | > 10000 | > 10000 |  | 
18 | CN1CCc2nc(N3CCN(C)CC3)nc(Nc3ccc(F)cc3)c2CC1 |  | 684 |  | 779 |  |  | 
19 | CCNc1nc(Nc2ccc(F)cc2)c2cn[nH]c2n1 | 23 | > 10000 | 39 | > 10000 |  |  | 
20 | CCN(CC)c1nc(Nc2cccc(OC)c2)c2cn[nH]c2n1 | 61 | 2080 | 87 | 5420 |  |  | 
21 | COCCNc1nc(Nc2ccc(F)cc2)c2cn[nH]c2n1 | 18 | > 10000 | 25 | > 10000 |  |  | 
22 | COc1ccc(Nc2nc(N3CCN(c4ccc(F)cc4)CC3)nc3[nH]ncc23)cc1 | 86 | 696 | 92 | 1180 |  |  | 
23 | OCCN1CCN(c2nc(Nc3ccc(F)cc3)c3cn[nH]c3n2)CC1 | 97 | 163 | 100 | 494 |  |  | 
24 | CCN(CC)c1nc(Nc2ccc(F)cc2)c2cn[nH]c2n1 | 76 | 4530 | 84 | 3310 |  |  | 
